What was measured:
[1] = molecular target: T1, RNA-directed RNA polymerase (Hepacivirus hominis, UniProt O39930); test: Inhibitory concentration required to inhibit HCV RNA dependent RNA polymerase Nonstructural protein 5B in the presence of Mn2+ is determined
[2] = molecular target: T1, RNA-directed RNA polymerase; test: Inhibitory concentration required to inhibit HCV RNA dependent RNA polymerase Nonstructural protein 5B in the presence of Mg2+ is determined
[3] = organism: Rattus norvegicus; test: Concentration required for irreversible binding to rat liver microsomes in presence of NADPH without GSH; type: functional
Procedure, shortened: (§1)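 A tritium-labelled inhibitor was incubated with rat liver microsomes in the presence of NADPH for 4 h. Irreversible covalent binding was read as residual radioactivity bound to microsomal protein, expressed as pmol/mg protein.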

[4] = organism: Rattus norvegicus; test: Concentration required for irreversible binding to rat liver microsomes in presence of NADPH with GSH; type: functional; procedure, shortened: as §1
[5] = molecular target: Human immunodeficiency virus type 1 integrase (Human immunodeficiency virus 1, UniProt Q7ZJM1); test: Inhibitory concentration required to inhibit HIV-integrase is determined
[6] = molecular target: Human immunodeficiency virus type 1 reverse transcriptase (Human immunodeficiency virus 1, UniProt Q72547); test: Inhibitory concentration required to inhibit HIV-RT is determined
[7] = molecular target: DNA polymerase I (Escherichia coli, UniProt P00582); test: Inhibitory concentration required to inhibit Klenow DNA-dependent DNA polymerase
DNA polymerase I, sequence (P00582 whole entry): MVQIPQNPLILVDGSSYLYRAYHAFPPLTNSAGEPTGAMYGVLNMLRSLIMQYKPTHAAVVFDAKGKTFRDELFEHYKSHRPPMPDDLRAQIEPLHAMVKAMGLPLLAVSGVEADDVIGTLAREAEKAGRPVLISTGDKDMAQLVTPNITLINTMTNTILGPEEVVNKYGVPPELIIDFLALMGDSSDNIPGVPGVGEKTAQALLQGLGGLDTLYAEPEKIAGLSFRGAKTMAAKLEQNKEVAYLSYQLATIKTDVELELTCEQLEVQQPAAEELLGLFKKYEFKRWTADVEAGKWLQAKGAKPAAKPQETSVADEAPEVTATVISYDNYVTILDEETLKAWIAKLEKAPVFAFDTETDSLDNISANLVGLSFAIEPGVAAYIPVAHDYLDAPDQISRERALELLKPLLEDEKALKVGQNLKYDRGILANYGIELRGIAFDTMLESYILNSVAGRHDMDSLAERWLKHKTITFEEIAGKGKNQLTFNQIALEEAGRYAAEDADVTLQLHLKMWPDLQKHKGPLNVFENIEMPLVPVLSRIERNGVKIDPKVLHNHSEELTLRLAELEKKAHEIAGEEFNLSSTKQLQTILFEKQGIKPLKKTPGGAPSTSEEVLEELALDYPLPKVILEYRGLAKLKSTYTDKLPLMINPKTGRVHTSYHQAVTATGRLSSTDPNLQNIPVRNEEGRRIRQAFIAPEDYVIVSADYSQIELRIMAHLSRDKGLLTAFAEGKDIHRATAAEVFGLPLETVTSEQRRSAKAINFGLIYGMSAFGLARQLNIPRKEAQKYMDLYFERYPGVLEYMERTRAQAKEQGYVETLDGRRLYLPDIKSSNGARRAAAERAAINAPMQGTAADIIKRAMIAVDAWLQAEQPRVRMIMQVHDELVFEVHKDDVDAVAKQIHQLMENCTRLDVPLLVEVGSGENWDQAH

T1 sequence (O39930 whole entry): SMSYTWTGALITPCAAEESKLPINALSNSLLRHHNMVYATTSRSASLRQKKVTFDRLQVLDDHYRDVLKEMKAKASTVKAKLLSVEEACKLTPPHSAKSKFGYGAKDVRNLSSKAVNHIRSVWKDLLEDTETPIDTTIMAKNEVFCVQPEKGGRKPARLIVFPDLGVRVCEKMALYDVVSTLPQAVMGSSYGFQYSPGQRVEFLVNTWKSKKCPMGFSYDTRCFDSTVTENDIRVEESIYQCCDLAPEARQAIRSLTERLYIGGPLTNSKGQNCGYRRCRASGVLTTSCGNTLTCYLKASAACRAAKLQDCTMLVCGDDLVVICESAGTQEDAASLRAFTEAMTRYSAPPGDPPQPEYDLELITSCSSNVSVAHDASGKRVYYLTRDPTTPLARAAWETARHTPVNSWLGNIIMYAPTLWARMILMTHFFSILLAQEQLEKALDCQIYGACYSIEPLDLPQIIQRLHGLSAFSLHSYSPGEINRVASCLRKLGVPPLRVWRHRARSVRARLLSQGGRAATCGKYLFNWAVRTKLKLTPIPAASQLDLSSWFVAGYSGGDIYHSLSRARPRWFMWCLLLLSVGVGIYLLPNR
Human immunodeficiency virus type 1 integrase, sequence (Q7ZJM1 whole entry): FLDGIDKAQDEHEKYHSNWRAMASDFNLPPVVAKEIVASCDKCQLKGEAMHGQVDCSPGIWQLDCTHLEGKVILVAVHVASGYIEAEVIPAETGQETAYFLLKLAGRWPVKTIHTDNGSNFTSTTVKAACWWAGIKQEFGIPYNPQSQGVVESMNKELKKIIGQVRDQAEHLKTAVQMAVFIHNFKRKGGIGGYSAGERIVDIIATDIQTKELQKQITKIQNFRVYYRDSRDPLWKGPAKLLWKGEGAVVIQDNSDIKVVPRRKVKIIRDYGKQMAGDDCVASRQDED

Row | SMILES | IC50 [1] [µM] | IC50 [2] [µM] | Activity [3] [pmol/mg] | Activity [4] [pmol/mg] | IC50 [5] [µM] | IC50 [6] [µM] | IC50 [7] [µM]
1 | O=c1[nH]c(-c2cccc(O)c2)ncc1O | > 50 | > 50 | – | – | – | – | –
2 | O=C(O)C(=O)/C=C(\O)c1ccccc1 | – | – | > 400 | > 400 | – | – | –
3 | Cn1c(-c2cccc(O)c2)nc(C(=O)O)c(O)c1=O | 1 | 6 | – | – | – | – | –
4 | O=C(O)c1nc(-c2cccc(O)c2)nc(O)c1O | 0.6 | 5.8 | – | – | > 50 | > 100 | > 100
5 | O=C(O)c1nc(-c2cccc(OCc3ccccc3)c2)[nH]c(=O)c1O | 1 | 15 | – | – | > 50 | > 100 | > 100
6 | COc1nc(-c2cccc(O)c2)nc(C(=O)O)c1O | > 50 | > 50 | – | – | – | – | –
7 | O=C(O)c1nc(-c2ccccc2)nc(O)c1O | 2.3 | – | < 2 | < 2 | > 50 | > 100 | > 100
8 | COC(=O)c1nc(-c2ccc(Cl)cc2)[nH]c(=O)c1O | 30 | > 100 | – | – | – | – | –
9 | O=C(O)c1nc(-c2ccc(Cl)cc2)[nH]c(=O)c1O | 1.4 | 29 | – | – | > 50 | 23 | > 100
10 | COc1c(C(=O)O)nc(-c2ccc(Cl)cc2)[nH]c1=O | > 50 | > 50 | – | – | – | – | –
